In ChEMBL document CHEMBL3774373, “Activity and Predicted Nephrotoxicity of Synthetic Antibiotics Based on Polymyxin B” (J Med Chem, 2016):
Converted amounts (≈) assume the structure as drawn. Bridge positions count the residues as written; N and C are the ends. Square brackets hold non-standard residues; d marks the D form. Peptide text beside a SMILES is read from it. * marks the point of attachment. Benzoyl(4-OPh) = O=C(c1ccc(Oc2ccccc2)cc1)*; dDab = NCC[C@@H](N)C(=O)O; Octanoyl = CCCCCCCC(=O)*; Dab = NCC[C@H](N)C(=O)O

Legend:
Escherichia coli [1] = assay: Antibacterial activity against Escherichia coli ATCC 25922 after 18 hrs by 2 fold serial dilution method; type: functional; settings: ATCC 25922, 18 h
Summary of the method: (§1)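 Overnight cultures in nutrient or Mueller Hinton broth at 37 °C with shaking, diluted 50-fold into fresh MHB and grown 1.5–3 h to mid-log. Inoculum 5×10^5 CFU/mL in 2-fold serial dilutions, final range 32 to 0.015 μg/mL. MIC read visually after 18 h at 37 °C as the lowest concentration with no visible growth.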

Klebsiella pneumoniae [2] = assay: Antibacterial activity against Klebsiella pneumoniae ATCC 13883 after 18 hrs by 2 fold serial dilution method; type: functional; settings: ATCC 13883, 18 h; summary of the method: as §1
Klebsiella pneumoniae [3] = assay: Antibacterial activity against multidrug resistant Klebsiella pneumoniae ATCC 700603 after 18 hrs by 2 fold serial dilution method; type: functional; settings: Klebsiella pneumoniae, 700603, 18 h
Summary of the method: (§2)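 Overnight cultures at 37 °C in nutrient or Mueller Hinton broth with shaking were diluted 50-fold in MHB and grown 1.5–3 h to mid-log phase. The inoculum was 5×10^5 CFU/mL in MHB. Compounds were 2-fold serially diluted, final 32 to 0.015 μg/mL. After 18 h at 37 °C, the MIC was read visually as the lowest concentration with no visible growth.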

Klebsiella pneumoniae [4] = assay: Antibacterial activity against Klebsiella pneumoniae ATCC BAA-2146 expressing NDM-1 after 18 hrs by 2 fold serial dilution method; type: functional; settings: ATCC BAA-2146, 18 h; summary of the method: as §2
Acinetobacter baumannii [5] = assay: Antibacterial activity against Acinetobacter baumannii ATCC 19606 after 18 hrs by 2 fold serial dilution method; type: functional; settings: ATCC 19606, 18 h; summary of the method: as §1
Pseudomonas aeruginosa [6] = assay: Antibacterial activity against Pseudomonas aeruginosa ATCC 27853 after 18 hrs by 2 fold serial dilution method; type: functional; settings: ATCC 27853, 18 h; summary of the method: as §1
Pseudomonas aeruginosa [7] = assay: Antibacterial activity against clinical isolate polymyxin resistant Pseudomonas aeruginosa FADDI-PA070 after 18 hrs by 2 fold serial dilution method; type: functional; settings: FADDI-PA070, 18 h
Summary of the method: (§3)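 Polymyxin-resistant clinical isolates were grown overnight at 37 °C in NB or MHB with shaking, diluted 50-fold in MHB and grown 1.5–3 h to mid-log phase. The inoculum was 5×10^5 CFU/mL. Compounds were 2-fold broth serial dilutions, final 32 to 0.015 μg/mL; the polymyxin controls ran 128–0.06 μg/mL. The MIC was the lowest concentration with no visible growth after 18 h at 37 °C.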

Pseudomonas aeruginosa [8] = assay: Antibacterial activity against clinical isolate polymyxin resistant Pseudomonas aeruginosa PA9704 after 18 hrs by 2 fold serial dilution method; type: functional; settings: PA9704, 18 h; summary of the method: as §3
Acinetobacter baumannii [9] = assay: Antibacterial activity against clinical isolate carbapenem and polymyxin resistant Acinetobacter baumannii Ptyela 100734512:2 after 18 hrs by 2 fold serial dilution method; type: functional; settings: Ptyela 100734512:2, 18 h; summary of the method: as §3
Klebsiella pneumoniae [10] = assay: Antibacterial activity against clinical isolate carbapenem and polymyxin resistant Klebsiella pneumoniae Koprana 100650661:1 after 18 hrs by 2 fold serial dilution method; type: functional; settings: Koprana 100650661:1, 18 h; summary of the method: as §3
Klebsiella pneumoniae [11] = assay: Antibacterial activity against clinical isolate carbapenem and polymyxin resistant Klebsiella pneumoniae 138-16357-20362 after 18 hrs by 2 fold serial dilution method; type: functional; settings: 138-16357-20362, 18 h; summary of the method: as §3
[12] = Cytotoxicity against human HepG2 cells after 24 hrs by resazurin assay; type: cell-based; settings: HepG2 cells
[13] = Cytotoxicity against HEK293 cells after 24 hrs by resazurin assay; type: cell-based; settings: human, HEK293 cells
[14] = Cytotoxicity against HK2 cells assessed as LDH release by Western blot analysis; type: cell-based, HK-2; settings: human, primary human renal proximal tubule epithelial cells; read-out: CC50
[15] = Cytotoxicity against HK2 cells assessed as GGT release by Western blot analysis; type: cell-based, HK-2; settings: human, primary human renal proximal tubule epithelial cells; read-out: CC50
Staphylococcus aureus = assay: microbe, parasite or virus in culture; settings: ATCC 25923, 18 h
Escherichia coli [16] = assay: Antibacterial activity against Escherichia coli IFO12734; type: functional
Pseudomonas aeruginosa [17] = assay: Antibacterial activity against Pseudomonas aeruginosa IFO3080; type: functional
[18] = Cytotoxicity against HK2 cells assessed as LDH release by Western blot analysis; settings: human, hk-2
[19] = Cytotoxicity against primary human proximal tubule cells assessed as GGT release at 100 ug/mL by Western blot analysis

| SMILES | MIC (Escherichia coli [1]) | MIC (Klebsiella pneumoniae [2]) | MIC (Klebsiella pneumoniae [3]) | MIC (Klebsiella pneumoniae [4]) | MIC (Acinetobacter baumannii [5]) | MIC (Pseudomonas aeruginosa [6]) | MIC (Pseudomonas aeruginosa [7]) | MIC (Pseudomonas aeruginosa [8]) | MIC (Acinetobacter baumannii [9]) | MIC (Klebsiella pneumoniae [10]) | MIC (Klebsiella pneumoniae [11]) | CC50 at 24 h [12] | CC50 at 24 h [13] | CC50 [14] | CC50 [15] | MIC (Staphylococcus aureus) | MIC (Escherichia coli [16]) | MIC (Pseudomonas aeruginosa [17]) | Activity [18] | Activity [19] |
| --- | --- | --- | --- | --- | --- | --- | --- | --- | --- | --- | --- | --- | --- | --- | --- | --- | --- | --- | --- | --- |
| CCCCCCCC(=O)N[C@@H](CCN)C(=O)N[C@H](C(=O)NCC(=O)N[C@H]1CCNC(=O)[C@H]([C@@H](C)O)NC(=O)[C@H](CCN)NC(=O)[C@H](CCN)NC(=O)[C@H](CC(C)C)NC(=O)[C@@H](Cc2ccccc2)NC(=O)[C@H](CCN)NC1=O)[C@@H](C)O (Octanoyl-[Dab]TG[Dab][Dab][dF]L[Dab][Dab]T; lactam 4-C) | 0.5 µg/mL (≈ 0.436 µM) | 0.5 µg/mL (≈ 0.436 µM) | 1 µg/mL (≈ 0.872 µM) | 0.5 µg/mL (≈ 0.436 µM) | 1 µg/mL (≈ 0.872 µM) | 2 µg/mL (≈ 1.74 µM) | > 32 µg/mL | > 32 µg/mL | > 32 µg/mL | > 32 µg/mL | > 32 µg/mL | > 300 µM | > 300 µM | 122 µg/mL (≈ 106 µM) | > 128 µg/mL | > 64 µg/mL |  |  |  |  |
| CCCCCCCC(=O)N[C@@H](CCN)C(=O)N[C@H](C(=O)N[C@@H](CCN)C(=O)N[C@H]1CCNC(=O)[C@H]([C@@H](C)O)NC(=O)[C@H](CCN)NC(=O)[C@H](CCN)NC(=O)[C@H](CC(C)C)NC(=O)[C@@H](Cc2ccccc2)NC(=O)[C@H](CCN)NC1=O)[C@@H](C)O (Octanoyl-[Dab]T[Dab][Dab][Dab][dF]L[Dab][Dab]T; lactam 4-C) | 0.5 µg/mL (≈ 0.42 µM) | 2 µg/mL (≈ 1.68 µM) | 1 µg/mL (≈ 0.841 µM) | 0.5 µg/mL (≈ 0.42 µM) | 0.5 µg/mL (≈ 0.42 µM) | 1 µg/mL (≈ 0.841 µM) | > 32 µg/mL | > 128 µg/mL | > 64 µg/mL | > 128 µg/mL | > 128 µg/mL | > 300 µM |  |  |  | > 128 µg/mL | 0.5 µM (≈ 0.595 µg/mL) | 1 µM (≈ 1.19 µg/mL) |  |  |
| CCCCCCCC(=O)N[C@H](CCN)C(=O)N[C@H](C(=O)NCC(=O)N[C@H]1CCNC(=O)[C@H]([C@@H](C)O)NC(=O)[C@H](CCN)NC(=O)[C@H](CCN)NC(=O)[C@H](CC(C)C)NC(=O)[C@@H](Cc2ccccc2)NC(=O)[C@H](CCN)NC1=O)[C@@H](C)O (Octanoyl-[dDab]TG[Dab][Dab][dF]L[Dab][Dab]T; lactam 4-C) | > 32 µg/mL | > 32 µg/mL | 8 µg/mL (≈ 6.98 µM) | 32 µg/mL (≈ 27.9 µM) | > 64 µg/mL | 16 µg/mL (≈ 14 µM) | > 32 µg/mL | > 32 µg/mL | > 32 µg/mL | > 32 µg/mL | > 32 µg/mL | > 300 µM |  |  |  | > 64 µg/mL |  |  |  |  |
| CC(C)C[C@@H]1NC(=O)[C@@H](Cc2ccccc2)NC(=O)[C@H](CCN)NC(=O)[C@@H](NC(=O)[C@H](CCN)NC(=O)[C@@H](NC(=O)[C@H](CCN)NC(=O)c2ccc(Oc3ccccc3)cc2)[C@@H](C)O)CCNC(=O)[C@H]([C@@H](C)O)NC(=O)[C@H](CCN)NC(=O)[C@H](CCN)NC1=O ({Benzoyl(4-OPh)}-[Dab]T[Dab][Dab][Dab][dF]L[Dab][Dab]T; lactam 4-C) | 0.5 µg/mL (≈ 0.397 µM) | 0.5 µg/mL (≈ 0.397 µM) | 0.5 µg/mL (≈ 0.397 µM) | 0.5 µg/mL (≈ 0.397 µM) | 0.5 µg/mL (≈ 0.397 µM) | 1 µg/mL (≈ 0.794 µM) | 8 µg/mL (≈ 6.35 µM) | 32 µg/mL (≈ 25.4 µM) | 16 µg/mL (≈ 12.7 µM) | > 32 µg/mL | > 32 µg/mL | 287 µM | 296 µM | > 128 µg/mL | > 128 µg/mL | > 32 µg/mL |  |  | Non-toxic | Non-toxic |
